Measurements from ChEMBL document CHEMBL4041529, “Structure-Guided Design of EED Binders Allosterically Inhibiting the Epigenetic Polycomb Repressive Complex 2 (PRC2) Methyltransferase” (J Med Chem, 2017).

Tests used:
[1] = Dissociation constant, pKa of the compound by electrophoresis/potentiometric method; format: physicochemical
Polycomb protein EED [2] = biological target: T1, Polycomb protein EED (Homo sapiens, UniProt O75530); experiment: Inhibition of EED in human G401 cells assessed as reduction in H3K27 methylation measured after 48 hrs by ELISA method; format: cell-based
T1 sequence (O75530 whole entry): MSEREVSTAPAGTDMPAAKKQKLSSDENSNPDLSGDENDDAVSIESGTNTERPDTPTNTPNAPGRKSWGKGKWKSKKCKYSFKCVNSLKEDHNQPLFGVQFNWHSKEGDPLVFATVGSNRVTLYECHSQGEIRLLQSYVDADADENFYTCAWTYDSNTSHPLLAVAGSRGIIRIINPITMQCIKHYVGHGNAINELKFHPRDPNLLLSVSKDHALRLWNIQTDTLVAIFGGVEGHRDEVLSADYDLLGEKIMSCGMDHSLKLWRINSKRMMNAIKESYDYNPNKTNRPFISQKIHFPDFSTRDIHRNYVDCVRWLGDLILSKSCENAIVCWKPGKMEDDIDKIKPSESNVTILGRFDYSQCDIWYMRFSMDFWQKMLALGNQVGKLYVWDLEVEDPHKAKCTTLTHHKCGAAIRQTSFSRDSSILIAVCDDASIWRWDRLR
Outline: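 G-401 rhabdoid cells at 37 °C, 5% CO2 were seeded, grown 24 h, then given serial dilutions for 48 h against a matched DMSO control. Cells were PBS-washed, lysed in 0.4 N HCl for 30 min at 4 °C and neutralized. Lysate was coated overnight at 4 °C, blocked with TBST/5% BSA, then probed with antibody and ECL. H3K27Me3 was normalized to H3, and IC50 came from a dose-response fit.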

Polycomb protein EED [3] = biological target: T1, Polycomb protein EED; experiment: Inhibition of human PRC2-EED (76 to 441 residues) expressed in Escherichia coli BL21 (DE3) using histone H3[21 to 44, K27MeO] as substrate and SAM as co-factor measured after 2 hrs by LC-MS/MS method
Polycomb protein EED [4] = biological target: T1, Polycomb protein EED; experiment: Binding affinity to human methionine-13Cepsilon-methyl labeled PRC2-EED (76 to 441 residues) expressed in Escherichia coli BL21 (DE3) by 2D NMR method
Outline: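 2D [13C,1H]-HSQC at 600 MHz, 296 K, on 40 μM selectively methionine-13Cε-methyl-labeled EED76–441 in 25 mM d-Tris pH 8, 150 mM NaCl, 2 mM d-DTT, 10% D2O. The protein was titrated with increasing ligand, and KD was derived from the chemical shift perturbations.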

Pfeiffer = experiment: Antiproliferative activity against human Pfeiffer cells harboring EZH2 mutant measured after 6 days by CellTiter-Glo assay; format: functional, cell-based; conditions: for EC50: 144 h
Outline: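 Exponentially growing Pfeiffer B-lymphocyte cells were exposed to compound for 6 days. Growth was read by CellTiter-Glo luminescence. Percent inhibition was taken versus a DMSO control, and IC50 was obtained by curve fitting.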

pKa [1] | IC50 (Polycomb protein EED [2]) [µM] | IC50 (Polycomb protein EED [3]) [µM] | Compound | other results
> 11 | 2.5 | 2.1 | N=C(N)N1CCCC(Cc2cccc3occc23)C1 (centres undefined) | 
9.9 |  | 95 | COc1cccc(CC2CCCNC2)c1 (centres undefined) | Kd (Polycomb protein EED [4]): 32 µM
 |  | 7.9 | CC(C)c1nc(N)n2c1CCC(Cc1ccccc1F)C2 (centres undefined) | 
 | 12.4 | 2.7 | Nc1ncc2n1CC(Cc1cccc3occc13)CC2 (centres undefined) | 
> 11 | 1.6 | 3.9 | N=C(N)N1CCCC(Cc2cccc3c2OCO3)C1 (centres undefined) | 
 | 2.9 | 1.3 | COc1ccc(F)c(CC2CCc3c(C(C)C)nc(N)n3C2)c1 (centres undefined) | EC50 (Pfeiffer): 4.4 µM
9.8 |  | 40 | c1cc(CC2CCCNC2)c2ccoc2c1 (centres undefined) | 
 |  | 95 | c1cc(CC2CCCNC2)c2occc2c1 (centres undefined) | 
 | 2.5 | 2.8 | N=C(N)N1CCCC(Cc2cccc3ccoc23)C1 (centres undefined) | 
> 11 |  | 43 | COc1cccc(CC2CCCN(C(=N)N)C2)c1 (centres undefined) | 
 |  | > 500 | COc1ccc(CC2CCCNC2)cc1 (centres undefined) | 
9.2 | 1 | 1.3 | Nc1ncc2n1CC(Cc1cccc3c1OCO3)CC2 (centres undefined) | 
 |  | 119 | COc1cc(CC2CCCNC2)ccc1F (centres undefined) | 
 |  | > 500 | c1ccc(CC2CCCNC2)cc1 (centres undefined) | 
 |  | 35 | c1cc(CC2CCCNC2)c2c(c1)OCO2 (centres undefined) | 
 | 2 | 0.43 | CC(C)c1nc(N)n2c1CCC(Cc1cccc3c1OCO3)C2 (centres undefined) | Activity (Pfeiffer): Dose-dependent effect; EC50 (Pfeiffer): 3.4 µM
 |  | 174 | NC(=O)N1CCCC(Cc2cccc3ccoc23)C1 (centres undefined) | 
